ChEMBL document CHEMBL2069205 (Bioorg Med Chem Lett, 2012)

Experiments:
[1] = biological target: T1, Potassium voltage-gated channel subfamily KQT member 1 (Homo sapiens, UniProt P51787); assay: Activation of Kv7.1 channel expressed in CHO cells assessed as depolarization-induced […] after 3 mins by patch clamp assay; type: cell-based
T1 sequence (P51787 whole entry): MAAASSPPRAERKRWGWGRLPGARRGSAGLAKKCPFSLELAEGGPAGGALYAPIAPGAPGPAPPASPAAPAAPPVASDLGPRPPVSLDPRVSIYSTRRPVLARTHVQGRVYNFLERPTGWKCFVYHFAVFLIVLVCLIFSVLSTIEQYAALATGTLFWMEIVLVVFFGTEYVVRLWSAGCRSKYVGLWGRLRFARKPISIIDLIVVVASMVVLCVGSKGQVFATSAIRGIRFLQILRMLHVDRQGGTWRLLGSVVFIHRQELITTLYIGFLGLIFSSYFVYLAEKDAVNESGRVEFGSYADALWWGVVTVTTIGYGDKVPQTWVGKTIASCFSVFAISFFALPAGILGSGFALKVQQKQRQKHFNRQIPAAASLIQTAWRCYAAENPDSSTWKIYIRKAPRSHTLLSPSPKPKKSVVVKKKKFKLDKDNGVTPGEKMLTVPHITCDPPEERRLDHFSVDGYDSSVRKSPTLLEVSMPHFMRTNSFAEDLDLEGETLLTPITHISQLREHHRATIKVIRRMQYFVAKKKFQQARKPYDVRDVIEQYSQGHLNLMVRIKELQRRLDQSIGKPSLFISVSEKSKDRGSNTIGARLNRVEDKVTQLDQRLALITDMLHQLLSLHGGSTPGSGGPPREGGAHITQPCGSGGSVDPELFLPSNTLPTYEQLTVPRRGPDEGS
In short: (§1)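 CHO cells stably expressing KCNQ1 were run by perforated (amphotericin B, 50 µg/ml) population patch clamp in pH 7.4 HEPES extracellular solution. Cells were held at −80 mV and stepped to +40 mV for 2000 ms. Current at the end of the step was taken before and after 3 min of compound, as percent change. Wells needed >30 MΩ seal and 0.6–0.8 nA minimum current. EC50s came from 8-point, threefold dilutions in duplicate.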

[2] = biological target: T1, Potassium voltage-gated channel subfamily KQT member 1; assay: Activation of Kv7.1 channel expressed in CHO cells assessed as depolarization-induced […] after 3 mins by patch clamp assay relative to control; type: cell-based; details: 0.05 h, read-out: %max; in short: as §1
[3] = tested on: Liver microsomes; assay: Drug metabolism in human liver microsomes assessed as methoxy-O-demethylation by mass spectrophotometry; type: ADME, Microsome
In short: (§2)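 In vitro biotransformation in liver microsomes was examined, with primary metabolic pathways identified by mass spectrometry.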

[4] = tested on: Liver microsomes; assay: Drug metabolism in rat liver microsomes assessed as tolyl-oxidation by mass spectrophotometry; type: ADME, Microsome; in short: as §2
[5] = tested on: Liver microsomes; assay: Drug metabolism in human liver microsomes assessed as tolyl-oxidation by mass spectrophotometry; type: ADME, Microsome; in short: as §2
[6] = biological target: Potassium voltage-gated channel subfamily KQT member 2 (Homo sapiens, UniProt O43526); assay: Activation of KCNQ2 channel expressed in CHO cells assessed as depolarization-induced […] after 3 mins by patch clamp assay relative to control; type: cell-based
[7] = biological target: T2, Potassium voltage-gated channel subfamily KQT member 4 (Homo sapiens, UniProt P56696); assay: Activation of KCNQ4 channel expressed in CHO cells assessed as depolarization-induced […] after 3 mins by patch clamp assay relative to control; type: cell-based
T2 sequence (P56696 whole entry): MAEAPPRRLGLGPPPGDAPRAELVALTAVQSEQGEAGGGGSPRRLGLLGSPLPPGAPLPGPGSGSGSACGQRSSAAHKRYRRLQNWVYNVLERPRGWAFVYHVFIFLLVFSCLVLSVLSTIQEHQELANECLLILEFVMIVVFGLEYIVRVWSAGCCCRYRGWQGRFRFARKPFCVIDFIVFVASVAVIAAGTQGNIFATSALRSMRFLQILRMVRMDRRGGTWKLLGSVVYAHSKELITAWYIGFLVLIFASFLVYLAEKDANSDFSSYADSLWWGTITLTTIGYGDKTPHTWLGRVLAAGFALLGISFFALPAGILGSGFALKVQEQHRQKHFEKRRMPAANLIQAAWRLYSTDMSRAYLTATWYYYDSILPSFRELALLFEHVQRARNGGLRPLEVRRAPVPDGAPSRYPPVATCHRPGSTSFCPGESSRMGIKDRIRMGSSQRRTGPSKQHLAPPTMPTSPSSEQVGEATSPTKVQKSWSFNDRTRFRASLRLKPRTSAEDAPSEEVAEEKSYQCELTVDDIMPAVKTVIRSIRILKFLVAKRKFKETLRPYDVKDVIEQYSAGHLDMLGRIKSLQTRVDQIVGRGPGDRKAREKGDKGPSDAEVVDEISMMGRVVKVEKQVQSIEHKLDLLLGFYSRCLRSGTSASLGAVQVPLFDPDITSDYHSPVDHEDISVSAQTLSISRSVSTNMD
In short: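 KCNQ4-expressing CHO cells were measured on the same perforated population patch-clamp platform. Cells were held at −70 mV and depolarized to +40 mV, with step current measured at +40 mV before and after 3 min of compound. Effect was calculated as percent change from the pre-compound current in the same well. The 8-point, threefold concentration series was run in duplicate.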

[8] = biological target: T3, Adenosine receptor A3 (Homo sapiens) (UniProt P0DMS8); assay: Inhibition of human adenosine A3 receptor at 10 uM
T3 sequence (whole entry): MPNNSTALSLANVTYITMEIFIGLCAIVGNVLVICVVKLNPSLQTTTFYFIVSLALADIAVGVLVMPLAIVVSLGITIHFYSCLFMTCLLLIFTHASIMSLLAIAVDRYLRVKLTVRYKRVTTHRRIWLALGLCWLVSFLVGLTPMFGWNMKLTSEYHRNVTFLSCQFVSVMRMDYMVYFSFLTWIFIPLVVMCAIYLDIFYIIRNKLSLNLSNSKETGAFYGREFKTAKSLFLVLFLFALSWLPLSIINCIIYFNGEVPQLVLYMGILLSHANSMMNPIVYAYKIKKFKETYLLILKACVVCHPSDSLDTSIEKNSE
In short: (§3)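 The Lead Profiling binding panel (68 GPCRs, ion channels and transporters) was run at a single point, reading percent inhibition.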

[9] = biological target: Cannabinoid receptor 1 (Homo sapiens) (UniProt P21554); assay: Inhibition of human CB1 receptor at 10 uM; in short: as §3
[10] = biological target: 5-hydroxytryptamine receptor 2B (Homo sapiens) (UniProt P41595); assay: Inhibition of human 5HT2B receptor at 10 uM
In short: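 Commercial lead-profiling binding panel of up to 68 GPCRs, ion channels and transporters; percent inhibition measured at a single concentration of 10 µM.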

[11] = biological target: Sodium-dependent dopamine transporter (Homo sapiens) (UniProt Q01959); assay: Inhibition of human DAT at 10 uM; in short: as §3
[12] = tested on: Plasma; assay: Fraction unbound in human plasma; type: ADME, cell-free
In short: (§4)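 Plasma protein binding was measured by rapid equilibrium dialysis, giving the unbound fraction.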

[13] = tested on: Plasma; assay: Fraction unbound in rat plasma; type: ADME, cell-free; in short: as §4
[14] = Intrinsic clearance in human liver microsomes; type: ADME, Microsome; details: read-out: CLH
In short: (§5)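 Intrinsic clearance was measured in hepatic microsomes, and the data were used to predict hepatic clearance (CL_HEP).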

[15] = Intrinsic clearance in rat liver microsomes; type: ADME, Microsome; details: read-out: CLH; in short: as §5
[16] = tested on: Liver microsomes; assay: Drug metabolism in rat liver microsomes assessed as methoxy-O-demethylation by mass spectrophotometry; type: ADME, Microsome; in short: as §2

Sequence of Sodium-dependent dopamine transporter (Homo sapiens) (Q01959 whole entry): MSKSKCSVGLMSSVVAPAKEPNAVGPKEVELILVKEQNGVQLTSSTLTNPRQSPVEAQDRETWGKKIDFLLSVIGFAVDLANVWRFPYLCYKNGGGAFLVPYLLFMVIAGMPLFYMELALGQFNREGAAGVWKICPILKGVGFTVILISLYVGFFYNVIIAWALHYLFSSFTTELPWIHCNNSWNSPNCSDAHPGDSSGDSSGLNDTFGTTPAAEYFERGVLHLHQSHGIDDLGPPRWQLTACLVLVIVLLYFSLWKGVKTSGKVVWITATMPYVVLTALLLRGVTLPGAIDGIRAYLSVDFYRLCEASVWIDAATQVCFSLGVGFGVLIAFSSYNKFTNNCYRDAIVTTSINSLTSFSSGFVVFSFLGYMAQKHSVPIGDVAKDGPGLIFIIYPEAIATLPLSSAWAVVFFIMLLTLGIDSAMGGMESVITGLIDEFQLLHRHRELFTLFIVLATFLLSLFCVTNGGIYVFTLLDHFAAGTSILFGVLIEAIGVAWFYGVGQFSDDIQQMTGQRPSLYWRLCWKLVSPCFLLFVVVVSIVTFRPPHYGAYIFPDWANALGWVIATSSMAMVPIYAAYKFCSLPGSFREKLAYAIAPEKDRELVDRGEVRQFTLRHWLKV
Sequence of Potassium voltage-gated channel subfamily KQT member 2 (O43526 whole entry): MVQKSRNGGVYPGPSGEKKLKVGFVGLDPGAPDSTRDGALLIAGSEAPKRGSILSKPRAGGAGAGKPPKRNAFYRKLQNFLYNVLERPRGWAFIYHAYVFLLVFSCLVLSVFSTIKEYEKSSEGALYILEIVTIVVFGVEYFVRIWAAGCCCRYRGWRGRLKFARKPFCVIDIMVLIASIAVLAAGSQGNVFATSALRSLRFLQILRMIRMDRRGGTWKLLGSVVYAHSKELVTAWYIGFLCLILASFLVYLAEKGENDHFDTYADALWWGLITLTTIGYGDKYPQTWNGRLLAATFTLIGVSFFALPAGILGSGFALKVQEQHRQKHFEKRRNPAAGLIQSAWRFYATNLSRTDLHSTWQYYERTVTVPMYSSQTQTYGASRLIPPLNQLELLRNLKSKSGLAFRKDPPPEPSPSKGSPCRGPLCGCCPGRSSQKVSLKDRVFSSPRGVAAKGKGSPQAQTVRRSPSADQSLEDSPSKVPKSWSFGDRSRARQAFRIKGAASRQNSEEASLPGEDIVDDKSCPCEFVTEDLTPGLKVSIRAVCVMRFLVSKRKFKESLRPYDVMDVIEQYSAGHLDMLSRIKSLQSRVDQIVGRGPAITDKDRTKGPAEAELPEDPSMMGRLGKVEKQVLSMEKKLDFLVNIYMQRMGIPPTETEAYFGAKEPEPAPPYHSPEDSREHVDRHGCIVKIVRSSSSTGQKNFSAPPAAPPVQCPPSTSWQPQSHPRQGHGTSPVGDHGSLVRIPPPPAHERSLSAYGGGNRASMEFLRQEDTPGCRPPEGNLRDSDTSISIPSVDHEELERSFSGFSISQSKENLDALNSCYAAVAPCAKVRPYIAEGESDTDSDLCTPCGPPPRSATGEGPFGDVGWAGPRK
Sequence of 5-hydroxytryptamine receptor 2B (Homo sapiens) (P41595 whole entry): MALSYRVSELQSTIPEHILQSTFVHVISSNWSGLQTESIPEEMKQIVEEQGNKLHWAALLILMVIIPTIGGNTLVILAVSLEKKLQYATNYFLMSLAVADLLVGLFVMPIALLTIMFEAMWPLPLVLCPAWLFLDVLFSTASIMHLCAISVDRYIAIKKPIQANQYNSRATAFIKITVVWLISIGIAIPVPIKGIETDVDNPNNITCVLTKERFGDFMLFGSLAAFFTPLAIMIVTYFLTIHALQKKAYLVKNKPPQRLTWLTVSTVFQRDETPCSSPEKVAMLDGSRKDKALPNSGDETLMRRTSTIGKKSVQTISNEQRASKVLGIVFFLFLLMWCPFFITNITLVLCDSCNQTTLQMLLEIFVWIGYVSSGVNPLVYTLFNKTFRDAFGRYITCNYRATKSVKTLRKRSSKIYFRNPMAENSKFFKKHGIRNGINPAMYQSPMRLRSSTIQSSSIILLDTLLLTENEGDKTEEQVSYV
Sequence of Cannabinoid receptor 1 (Homo sapiens) (P21554 whole entry): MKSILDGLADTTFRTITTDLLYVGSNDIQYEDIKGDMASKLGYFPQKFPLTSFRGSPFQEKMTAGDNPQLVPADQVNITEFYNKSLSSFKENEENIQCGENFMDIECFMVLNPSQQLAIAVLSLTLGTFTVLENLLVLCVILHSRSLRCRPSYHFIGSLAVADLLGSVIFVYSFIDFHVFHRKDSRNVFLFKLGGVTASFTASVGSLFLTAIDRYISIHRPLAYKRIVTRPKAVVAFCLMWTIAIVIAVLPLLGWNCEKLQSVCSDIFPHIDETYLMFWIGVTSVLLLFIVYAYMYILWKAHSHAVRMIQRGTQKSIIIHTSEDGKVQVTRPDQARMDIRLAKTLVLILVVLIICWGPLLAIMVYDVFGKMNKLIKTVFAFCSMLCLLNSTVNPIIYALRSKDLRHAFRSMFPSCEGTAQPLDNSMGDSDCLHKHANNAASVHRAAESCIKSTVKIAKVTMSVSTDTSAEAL

COc1ccc(-c2csc(NC(=O)[C@H]3CCCCN3S(=O)(=O)c3ccc4c(c3)OCO4)n2)cc1
EC50 [1]: 0.78 µM | Emax [2]: 178%

COc1ccc(-c2csc(NC(=O)[C@H]3CCCCN3S(=O)(=O)c3ccc(C)cc3)n2)cc1
Drug metabolism [3]: Active | Drug metabolism [4]: Active | Drug metabolism [5]: Active | EC50 [6]: > 30 µM | EC50 [7]: > 30 µM | inhibition [8]: 73% | inhibition [9]: 97% | inhibition [10]: 66% | inhibition [11]: 54% | Fu [12]: 0.6% | Fu [13]: 0.7% | CLint scaled [14]: 18 mL/min/kg | CLint scaled [15]: 64.7 mL/min/kg | Drug metabolism [16]: Active

COc1ccc(-c2csc(NC(=O)[C@@H]3CCCCN3S(=O)(=O)c3ccccc3)n2)cc1
EC50 [1]: > 30 µM

COc1ccc(-c2csc(NC(=O)C3CCCCN3S(=O)(=O)c3ccccc3)n2)cc1 (racemic)
EC50 [1]: 1.69 µM | Emax [2]: 285%

O=C(Nc1nc(-c2ccc(OC(F)(F)F)cc2)cs1)[C@H]1CCCCN1S(=O)(=O)c1ccc(OC(F)(F)F)cc1
Activity ([1]; human, cho, 0.05 h): Not Active | CLint scaled [14]: 7.9 mL/min/kg | CLint scaled [15]: 20.6 mL/min/kg

COc1ccc(-c2csc(NC(=O)[C@H]3CCCCN3S(=O)(=O)c3ccccc3)n2)cc1
EC50 [1]: 1.47 µM | Emax [2]: 359%
